# Compound activity: PubChem BioAssay, several laboratories
# Shown are actives, neighbours in structure and some others; about 2.6% of the full set was active somewhere.
# Rad51 HR inh = human RAD51 strand exchange inhibitors, primary screen, biochemical, fluorescence. DNA repair protein RAD51 homolog 1 (Homo sapiens), Q06609. hRad51 DNA strand exchange, fluorescence dequenching. inhibition, % at 10 µM. actives 0.085% (n = 200,000);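 active = inhibition above 40% at the single screening dose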;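 note: 0% = DMSO control wells and 100% = blanks with heterologous ssDNA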
# Target sequence (Q06609 whole entry, looked up): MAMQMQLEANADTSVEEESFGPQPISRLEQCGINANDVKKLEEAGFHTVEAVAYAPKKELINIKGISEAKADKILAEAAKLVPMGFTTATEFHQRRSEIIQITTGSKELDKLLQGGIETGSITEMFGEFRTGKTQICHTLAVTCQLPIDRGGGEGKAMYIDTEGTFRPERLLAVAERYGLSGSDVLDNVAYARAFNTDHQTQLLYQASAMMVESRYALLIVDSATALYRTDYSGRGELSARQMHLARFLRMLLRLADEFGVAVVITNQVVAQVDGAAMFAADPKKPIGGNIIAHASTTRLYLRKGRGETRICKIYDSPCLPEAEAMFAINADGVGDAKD
#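 Material: Human Rad51 nucleoprotein filaments preassembled on unlabelled ssDNA | Also added: Labelled 47-mer dsDNA for strand exchange | Dosing: Single dose, 10 µM final compound | Schedule: 30-min compound preincubation and 15-min exchange, both room temperature | Technique: Fluorescence dequenching at 485/520 nm | Measure: Percent inhibition relative to plate controls and blanks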
# HSF1 inhib = HSF1 inhibitors in luciferase reporter cells, primary screen, cell-based, NIH3T3, luminescence; NIH3T3-HGL HSE-luciferase, MG132-induced, luminescence 8 h; stronger effect = lower value; activity change, negative = inhibition, % at 7.5 µM (by protocol); actives 0.77% (n = 300,000);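 active = more than half of replicate wells show activity change below -50%, luminescence cut by over half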;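 note: luciferase reports HSF-1 transcriptional activity via heat shock element; 0% = median of DMSO wells and -100% = zero luminescence signal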
# Mdm2 ligase inh = MDM2-luciferase reporter signal enhancers, primary screen, MDM2 E3 ligase inhibitor project, cell-based, luminescence, 1536-well. E3 ubiquitin-protein ligase Mdm2 (Homo sapiens), Q00987. cell-based MDM2 ubiquitination luciferase reporter, 2 h; 0 = plate control, 100 = twice control, blank-subtracted. signal enhancement, % at 5 µM. actives 0.11% (n = 210,000). AID 1230, 2008;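 active = signal enhancement of 30% or more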;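 note: luminescence tracks abundance of the self-degrading MDM2-luciferase fusion protein; higher signal means inhibition of MDM2 E3 ligase activity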
#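 System: stable MDM2–luciferase fusion reporter cells / Input: 2000 cells seeded into each well / Schedule: 4 h settle plus 2 h compound, 37 °C / Compound: single-point 5 µM / Buffer or medium: cells held in DMEM / Benchmarks: control and blank well means / Evaluation: percent signal gain over controls, blank-subtracted / Measured by: luciferase luminescence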
# Hsp70 act = Hsp70 transcriptional activators, primary screen, cell-based, HeLa, Hsp70 promoter luciferase, luminescence, 10 µM; activation, % at 10 µM; HeLa Hsp70 promoter luciferase reporter; scaled: vehicle 0, proteasome-inhibitor control 100%; actives 0.04% (n = 200,000); AID 1203, 2008;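 active = activation above the mean across all tested compounds plus 3 SD, cutoff set per campaign, cut at about 5.5% in these data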;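 note: 100% = MG132 at 30 µM as the positive control and 0% = DMSO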
# HSV replic up = enhancers of HSV replication in host cells, fold increase, host cell viability; HSV replication augmentation in cells; maximum fold increase; actives 0.005% (n = 220,000); in the data active = maximum fold increase above about 1.5; tested in PC3 cells
# HSF-1 act = HSF-1 activators, primary screen, NIH3T3-HGL cells, MG132 stress, luminescence, single point. activation, % at 9 µM. actives 1.7% (n = 300,000). NIH3T3-HGL HSF-1 luciferase reporter, 8 h; 100% = twice DMSO control signal. AID 504408, 2011;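 active = mean replicate activation of at least 50% with a set share of replicates each reaching 50%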;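 note: 0% = median of the neutral control wells and 100% = twice that signal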
# Active calls of the source: *; i = inactive; . = no result given; ! = not confirmed by another sample.
SMILES,Rad51 HR inh,HSF1 inhib,Mdm2 ligase inh,Hsp70 act,HSV replic up,HSF-1 act
COc1cccc(/C=N/Nc2nnc(C)n2N)c1OCc1ccccc1Cl,6,31,-5,0,i,31
CCC(=O)C1CCCN(C(=O)CCc2nnc(-c3ccc(C(C)=O)s3)o2)C1 (stereo not drawn),.,22,.,.,.,28
CCCCOc1ccc2c(c1)C(=O)c1cc(O)ccc1-2,.,39,.,0,i,64*
O=C(Cc1ccccc1)Nc1ccc(NC(=O)c2ccco2)cc1Cl,.,-56*,.,.,.,-63
Oc1cccc(Oc2ncc(C(F)(F)F)cc2Cl)c1,9,2,-4,0,i,18
CCOc1ccc(NC(=O)CN(C)C(=O)c2c(-c3c(F)cccc3Cl)noc2C)cc1OCC,.,0,.,.,.,9
O=C(N/N=C/c1ccccc1F)c1csc2c1CCCC2,5,46,-50,0,i,65*
COc1ccc(C2Nc3ccccc3C(=O)N2Cc2ccco2)cc1CN1C(=O)c2ccccc2C1=O (stereo not drawn),3,6,-9,0,i,63*!
O=C(NNC(=O)c1ccccc1[N+](=O)[O-])c1ccc(NC(=O)c2ccccc2)cc1,.,1,.,.,.,7
CSCCOC(=O)C1=C(C)NC(=O)NC1c1ccc2c(c1)OCO2 (stereo not drawn),.,23,.,.,.,56*
Cc1cc(C(=O)Nc2ccc3ccccc3c2)c(C)o1,.,31,.,.,.,66*
O/N=C/c1ccccc1OCc1ccccc1F,3,11,0,0,i,19
CCc1cc(=O)[nH]c(SCC(=O)Nc2ccc3c(c2)OCCO3)n1,.,-18,.,.,.,-25
Cn1cnc([N+](=O)[O-])c1S(=O)(=O)c1cccc(Cl)c1,.,41,-21,0,i,56*
CCCc1ccc(-c2ccc(-c3noc(-c4ccncc4)n3)cc2)nc1,.,-4,.,.,.,0
CCC(C)(C)n1nnnc1C(c1cc2cc(C)cc(C)c2[nH]c1=O)N1CCN(Cc2ccc3c(c2)OCO3)CC1 (stereo not drawn),.,21,3,0,.,54*
Cc1nc(-c2ccc(C(=O)Nc3ccc(F)cc3)cc2)cs1,-13,19,-90,0,i,67*
COc1ccc(NC(=O)C=C(C)C)cc1Cl,14,.,-18,0,i,.
CCOC(=O)c1cc(NC(=O)COc2ccc([N+](=O)[O-])cc2)cc(C(=O)OCC)c1,9,18,7,0,i,53*
COc1ccccc1C(=O)NC(=O)COC(=O)CNC(=O)c1ccc(Cl)c([N+](=O)[O-])c1,.,1,.,.,.,15
Cc1ccc(C)c(OCc2cc(C(=O)N3CCN(c4ccccc4)CC3)no2)c1,.,38,.,.,.,56*
CN(C)NC(=O)c1ccc([N+](=O)[O-])s1,0,-2,-12,.,i,10
O=C(O)c1ccc(N/N=C/c2ccc(OC(=O)c3ccccc3Cl)cc2)cc1,7,-55*,-50,0,i,-56
Cc1ncc(CN2CCCC(C(=O)Nc3ccc(-c4ccco4)cc3)C2)cn1 (stereo not drawn),.,-4,.,.,.,3
COC(=O)C1=C(COc2ccccc2)NC(=O)NC1c1ccc(Cl)cc1 (stereo not drawn),4,21,.,.,i,53*
O=C(CSc1nnc(CNc2ccc(Cl)cc2)n1Cc1ccccc1)NCc1ccco1,8,40,-3,0,i,63*
COc1cc(C2NC(=O)NC(C)=C2C(=O)OC2CCCCC2)cc(Cl)c1O (stereo not drawn),.,38,.,.,.,62*
COc1ccc(-c2[nH]c(-c3ccc(C(=O)O)cc3)nc2-c2ccccc2)cc1,1,3,-4,0,i,9
